Assay results taken from ChEMBL document CHEMBL3259771, “Probing the aurone scaffold against Plasmodium falciparum: design, synthesis and antimalarial activity” (Eur J Med Chem, 2014).
Calls of active or inactive are those of the source. The calls are words filed in the database; no cut-off is given here.

Columns and labels:
Plasmodium falciparum [1] = assay: Antiplasmodial activity against chloroquine-resistant ring stage Plasmodium falciparum W2 infected in human RBC after 48 hrs by flow cytometric analysis; assay type: functional, organism-based; conditions: W2, 48 h
Summary of the method: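 Ring-stage W2 parasites at 1% in human erythrocytes, synchronized with 5% sorbitol. Incubated with compound 48 h at 37 °C in RPMI-1640 with 25 mM HEPES pH 7.4, 10% heat-inactivated human serum (or 0.5% Albumax/2% human serum) and hypoxanthine, under 3% O₂/5% CO₂/[…]. Cells fixed in 2% formaldehyde, stained in PBS with NH₄Cl, 0.1% Triton X-100 and 1 nM YOYO-1, then counted by flow cytometry.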

Plasmodium falciparum [2] = assay: Inhibition of Plasmodium falciparum falcipain-2 up to 50 uM
HEK-293T = assay: Cytotoxicity against HEK293T cells after 48 hrs by MTT assay; assay type: cell-based; conditions: Homo sapiens
[3] = Selectivity index, ratio of EC50 for HEK293T cells to IC50 for chloroquine-resistant ring stage Plasmodium falciparum W2; assay type: functional, HEK-293T
[4] = Water-lipid distribution coefficient, log D of the compound at pH 5.2; assay type: physicochemical
[5] = Vacuolar accumulation ratio of the compound; assay type: ADME
Summary of the method: (§1)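 Calculated rather than measured. VAR: predicted trapping in acidic digestive vacuole from pH-dependent water/lipid distribution (log D). LAR: expected fraction concentrating in the vacuole's lipid component.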

[6] = Inhibition of hemozoin-like crystal formation up to 1 mM after 5 days; assay type: functional
Summary of the method: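 Hemozoin-like crystal stock suspension sonicated 3 min and diluted in fresh broth medium. Compounds in wells at 0–1000 final concentration after 0.22 filtration. Incubated at 37 °C, 5% CO₂, 5 days, then scored for presence or absence of crystal growth. Triplicate.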

[7] = Lipid accumulation ratio of the compound; assay type: physicochemical; summary of the method: as §1
[8] = Water-lipid distribution coefficient, log D of the compound at pH 7.4; assay type: physicochemical
Plasmodium falciparum [9] = assay: Antimalarial activity against chloroquine-resistant ring stage Plasmodium falciparum Dd2 infected in human erythrocytes after 48 hrs by SYBR Green I staining-based isobologram method in presence of chloroquine; assay type: functional
Summary of the method: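 Fixed-ratio isobologram: IC50s of each drug alone found first, then 2-fold dilution dose-response series at IC50 ratios 5:0, 4:1, 3:2, 2:3, 1:4, 0:5. Early ring-stage parasitized erythrocytes at 1% parasitaemia, 3% haematocrit, triplicate wells, 48 h at 37 °C. Growth read by SYBR Green I fluorescence, nonlinear regression. Interaction from sum of FICs (IC50 in combination/IC50 alone).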

## CN(C)c1ccc(/C=C2\Oc3cc(O)ccc3C2=O)cc1
Plasmodium falciparum [1]
  IC50: > 10 µM
Plasmodium falciparum [2]
  inhibition: inactive
HEK-293T
  EC50: > 100 µM
[3]
  Selectivity Index: >10

## CN1CCN(Cc2c(O)ccc3c2O/C(=C\c2ccccc2)C3=O)CC1
[4]
  logD: -3.33
Plasmodium falciparum [1]
  IC50: 4.01 µM
[5]
  Ratio: 22589
[6]
  inhibition: inactive
HEK-293T
  EC50: > 100 µM
[3]
  Selectivity Index: >25
[7]
  Ratio: 10.6
[8]
  logD: 1.02

## O=C1/C(=C/c2ccc(Cl)cc2Cl)Oc2cc(O)ccc21
Plasmodium falciparum [1]
  IC50: > 10 µM
Plasmodium falciparum [2]
  inhibition: inactive
HEK-293T
  EC50: > 100 µM
[3]
  Selectivity Index: >10

## O=C1/C(=C/c2ccc(F)cc2F)Oc2cc(O)ccc21
Plasmodium falciparum [1]
  IC50: > 10 µM
Plasmodium falciparum [2]
  inhibition: inactive
HEK-293T
  EC50: > 100 µM
[3]
  Selectivity Index: >10

## O=C1/C(=C/c2ccc(NCc3ccccc3)cc2)Oc2ccccc21
Plasmodium falciparum [1]
  IC50: 5 µM
Plasmodium falciparum [2]
  inhibition: inactive
HEK-293T
  EC50: > 100 µM
[3]
  Selectivity Index: >20

## O=C1/C(=C/c2ccccc2)Oc2c1ccc(O)c2CN1CCCCC1
[4]
  logD: -0.15
Plasmodium falciparum [1]
  IC50: 1.18 µM
[5]
  Ratio: 155
[6]
  inhibition: inactive
HEK-293T
  EC50: > 100 µM
[3]
  Selectivity Index: >85
[7]
  Ratio: 110
[8]
  logD: 2.04

## O=C1/C(=C/c2ccccc2)Oc2c1ccc(O)c2CN1CCOCC1
[4]
  logD: 1.19
Plasmodium falciparum [1]
  IC50: 3.34 µM
[5]
  Ratio: 17.2
[6]
  inhibition: inactive
HEK-293T
  EC50: > 100 µM
[3]
  Selectivity Index: >30
[7]
  Ratio: 265
Plasmodium falciparum [9]
  CI: 1.06
[8]
  logD: 2.42

## O=C1/C(=C/c2cccc(-c3ccc(F)cc3)c2)Oc2ccccc21
Plasmodium falciparum [1]
  IC50: 4.41 µM
Plasmodium falciparum [2]
  inhibition: inactive
HEK-293T
  EC50: > 100 µM
[3]
  Selectivity Index: >23

## CCN(CC)Cc1c(O)ccc2c1O/C(=C\c1ccccc1)C2=O
[4]
  logD: -0.4
Plasmodium falciparum [1]
  IC50: 3.47 µM
[5]
  Ratio: 156
[6]
  inhibition: inactive
HEK-293T
  EC50: > 100 µM
[3]
  Selectivity Index: >29
[7]
  Ratio: 62
[8]
  logD: 1.79

## O=C1/C(=C/c2ccccc2)Oc2ccccc21 [(Z)-AURONE]
Plasmodium falciparum [1]
  IC50: > 10 µM
Plasmodium falciparum [2]
  inhibition: inactive
HEK-293T
  EC50: > 100 µM
[3]
  Selectivity Index: >10

## O=C1/C(=C/c2ccccc2)Oc2cc(-c3ccc(F)cc3)ccc21
Plasmodium falciparum [1]
  IC50: > 10 µM
Plasmodium falciparum [2]
  inhibition: inactive
HEK-293T
  EC50: > 100 µM
[3]
  Selectivity Index: >10

## O=C1/C(=C/c2cccc(Cc3ccccc3)c2)Oc2ccccc21
Plasmodium falciparum [1]
  IC50: 2.31 µM
Plasmodium falciparum [2]
  inhibition: inactive
HEK-293T
  EC50: 71 µM
[3]
  Selectivity Index: >31

## Nc1ccc(-c2ccc(/C=C3\Oc4ccccc4C3=O)cc2)cn1
[4]
  logD: 2.7
Plasmodium falciparum [1]
  IC50: 3.7 µM
[5]
  Ratio: 9.2
Plasmodium falciparum [2]
  inhibition: inactive
[6]
  inhibition: inactive
HEK-293T
  EC50: > 100 µM
[3]
  Selectivity Index: >27
[7]
  Ratio: 4643
[8]
  logD: 3.67

## O=C1/C(=C/c2cccc(-c3ccc(Cl)cc3)c2)Oc2ccccc21
Plasmodium falciparum [1]
  IC50: > 10 µM
Plasmodium falciparum [2]
  inhibition: inactive
HEK-293T
  EC50: > 100 µM
[3]
  Selectivity Index: >10

## O=Cc1ccc(-c2cccc(/C=C3\Oc4ccccc4C3=O)c2)cc1
Plasmodium falciparum [1]
  IC50: > 10 µM
Plasmodium falciparum [2]
  inhibition: inactive
HEK-293T
  EC50: > 100 µM
[3]
  Selectivity Index: >10

## O=C1/C(=C/c2ccc(-c3cnc4ccccc4c3)cc2)Oc2ccccc21
[4]
  logD: 5.08
Plasmodium falciparum [1]
  IC50: 6.59 µM
[5]
  Ratio: 1.19
Plasmodium falciparum [2]
  inhibition: inactive
HEK-293T
  EC50: > 100 µM
[3]
  Selectivity Index: >15
[7]
  Ratio: 144366
[8]
  logD: 5.16

## O=Cc1ccc(-c2ccc(/C=C3\Oc4ccccc4C3=O)cc2)cc1
Plasmodium falciparum [1]
  IC50: > 10 µM
Plasmodium falciparum [2]
  inhibition: inactive
HEK-293T
  EC50: > 100 µM
[3]
  Selectivity Index: >10

## O=C1/C(=C/c2cccc(-c3ccccc3)c2)Oc2ccccc21
Plasmodium falciparum [1]
  IC50: 5.21 µM
Plasmodium falciparum [2]
  inhibition: inactive
HEK-293T
  EC50: > 100 µM
[3]
  Selectivity Index: >19

## O=C1/C(=C/c2ccc(Oc3ccc(Cl)cc3)cc2)Oc2ccccc21
Plasmodium falciparum [1]
  IC50: > 10 µM
Plasmodium falciparum [2]
  inhibition: inactive
HEK-293T
  EC50: > 100 µM
[3]
  Selectivity Index: >10

## COc1cc(/C=C2\Oc3cc(O)ccc3C2=O)cc(OC)c1OC
Plasmodium falciparum [1]
  IC50: > 10 µM
Plasmodium falciparum [2]
  inhibition: inactive
HEK-293T
  EC50: > 100 µM
[3]
  Selectivity Index: >10

## O=C1/C(=C/c2cccc(Br)c2)Oc2ccccc21
Plasmodium falciparum [1]
  IC50: 4.7 µM
Plasmodium falciparum [2]
  inhibition: inactive
HEK-293T
  EC50: > 100 µM
[3]
  Selectivity Index: >21

## O=C1/C(=C/c2ccc(Br)cc2)Oc2ccccc21
Plasmodium falciparum [1]
  IC50: 3.21 µM
Plasmodium falciparum [2]
  inhibition: inactive
HEK-293T
  EC50: > 100 µM
[3]
  Selectivity Index: >31
